# H69AR growth 86K = blocks growth of human H69AR lung tumor cells. H69AR lung tumor viability, ATP luminescence, 72 h; hits give low values. viability, % at 10 µM. 6% of 85,000 active;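 active means viability at or below 40%; inactive means viability above 40%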;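 further: multidrug resistant small cell line overexpressing MRP-1 efflux transporter; 100% = mean luminescence of untreated control wells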
# Ecoli tolC = blocks growth of E. coli BW25113 tolC mutant. AID 573. 2.2% of 65,000 active. OD615. growth inhibition, % at 10 µM (by protocol);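 active means growth inhibition at or above a cutoff equal to the mean over every tested compound plus 3 SD, cut at about 60% in these data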;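 further: growth measured after 20 h incubation at 37 °C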
#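 signal = optical density read at 615 nm | test system = E. coli ΔtolC::kan strain BW25113 | timing = 20 h compound exposure of bacteria at 37 °C | buffer or medium = LB medium plus 50 µg/mL kanamycin | compound dosing = 10 µM final, single dose | evaluation = % inhibition of E. coli growth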
# Ecoli WT expand = blocks growth of wild type E. coli BW25113 | OD600 absorbance | growth inhibition, % at 100 µM | 0.15% of 98,000 active;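 active means growth inhibition above about 50% at one test dose, limit read from the data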;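 further: growth measured after 20 h incubation at 37 °C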
# Fibroblast inh = blocks proliferation of human lung fibroblasts. 1.1% of 85,000 active. LL 47 human lung fibroblast viability, ATP luminescence; hits give low values. viability, % at 10 µM;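 active means viability at or below 50% in the single dose screen; inactive means viability above 50%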;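 further: compound exposure lasted 72 h before the ATP readout; 100% = median luminescence of untreated cell-only wells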
#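 material = human LL 47 lung fibroblast cells | dosing = compounds added from tenfold dosing solution, 0.1% DMSO final | timing = overnight cell rest, 72 h compound treatment at 37 °C | measured by = CellTiter-Glo luminescence measuring cellular ATP | evaluation = % viability versus median cells-only luminescence | control set = cell-only wells, no compound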
# HUVEC inhibit = human endothelial cell proliferation inhibition | AID 648 | HUVEC proliferation, CellTiter-Glo luminescence, 72 h; hits give low values | viability, % at 10 µM (by protocol) | 1.1% of 86,000 active;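 active means viability at or below 30%; inactive means viability above 30%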;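 further: 100% = median luminescence of DMSO-only cell control wells on each plate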
# Jurkat tox 60K = reduces viability or proliferation of Jurkat cells. Jurkat E6.1 viability, ATP luminescence, 48 h. inhibition, % at 4 µM. 1.2% of 56,000 active. AID 463;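 active means inhibition above the mean inhibition of all tested compounds plus 3 SD, cut at about 28% in these data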
# The depositor's hits bear a star; . = no result given. Most compounds without a hit are left out; they make up all but 6.4% or so of the library.
SMILES,H69AR growth 86K,Ecoli tolC,Ecoli WT expand,Fibroblast inh,HUVEC inhibit,Jurkat tox 60K
CC(C)=CCC/C(C)=C/CC(C)(C)CNCCN1CCNCC1,0.6*,.,24,1.7*,1.5*,.
O=C(NNC(=S)NC(=O)c1cccnc1)c1ccccc1,.,.,53*,.,.,.
O=C(Nc1ccc(Oc2cccnc2)cc1)c1ccccc1F,.,.,0,.,.,.
O=C(Cn1[nH]c(=O)c2ccccc2c1=O)Nc1ccc(-c2nnc3n2CCCCC3)cc1,.,.,10,.,.,.
COCCCNC(=O)c1cc2c(-c3ccc(Cl)cc3)nn(C)c2s1,74,11,-10,74,56,6
CCOC(=O)Cn1c2ccc(OC)cc2c2nc3ccccc3nc21,24*,12,1,80,75,7
CCOc1ccc(C(C)NC(=O)Nc2ccccc2C(=O)OC)cc1 (configuration not stated),107,.,0,107,101,.
CCCCOc1ccc(C(=O)OC2CC(C)N(C)CC2C)cc1 (configuration not stated),63,0,17,88,15*,.
Cc1ccc(-c2nnn(CC(=O)N(CC(=O)NCC3CCCO3)c3ccc(F)c(Cl)c3)n2)o1 (configuration not stated),86,-9,-3,98,90,-7
CC1(C)CC(=O)C(C=Nc2ccc(O)cc2)=C(O)C1,54,-21,4,88,94,6
CCOc1ccc(S(=O)(=O)NCCCN2CCOCC2)cc1,102,.,5,95,93,.
CCN(c1ccccc1)S(=O)(=O)c1ccc(OC)c(OC)c1,105,.,-3,91,119,.
CC(=O)Nc1nc(-c2ccccc2)nc(-c2ccccc2OC(C)=O)n1,24*,6,6,.,45,7
COc1ccc2cc3c(N)nn(C(=O)Cc4ccccc4OC)c3nc2c1,46,19,-16,68,28*,14
Cn1cc(/C(Cc2ccccc2)=N\O)c2ccccc21,87,19,-8,86,81,59*
CC(C)(C)c1ccc(Cn2nnc3c(=O)[nH]c(C4CCCN(C(=O)Cc5cccs5)C4)nc32)cc1 (configuration not stated),17*,88*,-4,96,77,-3
COc1ccc(-c2nc(-c3ccc(NC(=O)c4ccc(Br)o4)cc3)no2)cc1OC,3.5*,-11,-4,63,35,-4
O=C(CSc1nnc2ccccn12)c1ccc2c(c1)OCCO2,90,-7,8,100,96,-8
C[C@]12CC[C@@H]3c4ccc(OC(=O)c5ccccc5)cc4CC[C@H]3[C@@H]1CC[C@@H]2O,26*,3,.,93,55,.
COc1ccc(S(=O)(=O)N(C)CC(=O)Nc2cccc(C(C)=O)c2)cc1Cl,87,.,-15,93,92,.
CCCNC(=O)c1c(N)n(-c2ccc3c(c2)OCO3)c2nc3ccccc3nc12,8.6*,-14,0,7.6*,46,-1
CCC1CCCCN1c1nc(-c2cccc(OC)c2O)nc2ccccc12 (configuration not stated),74,16,-8,95,73,.
COc1nnc(-c2ccc(N3CCCCC3)c(NC(=O)C3CCCCC3)c2)c2ccccc12,8.7*,.,-4,98,66,.
N#Cc1ccsc1NC(=O)CSc1ncnc2ccccc12,38*,9,3,78,83,4
COc1cccc(C(=O)CSc2nnc(-c3cccs3)o2)c1,107,-17,-7,101,94,-3
SMILES,H69AR growth 86K,Ecoli tolC,Ecoli WT expand,Fibroblast inh,HUVEC inhibit,Jurkat tox 60K
CCOC(=O)C1CCN(C(c2cc3ccc(C)cc3[nH]c2=O)c2nnnn2C2CCCCC2)CC1 (configuration not stated),94,29,-12,97,97,-2
CCCc1nc2oc3cc(OC)ccc3c(=O)c2c(=O)n1Cc1ccco1,82,61*,-10,103,117,-3
COc1ccc(NS(=O)(=O)c2ccc3c(c2)Cc2ccccc2-3)cn1,93,100*,-9,99,82,3
Cc1cccc(S(=O)(=O)C(C#N)c2nc3ccccc3nc2N2CC(C)OC(C)C2)c1 (configuration not stated),70,62*,-4,85,74,-2
CCOC(=O)c1c(C)[nH]c(C)c1C(=O)CSc1nnc(-c2ccc(OC(F)F)cc2)o1,96,.,-3,100,58,.
COc1ccc(C(=O)n2c(-c3ccco3)nc3ccccc32)cc1,24*,64*,-6,65,53,78*
N#C/C(=C/c1ccc(N2CCCCCC2)o1)c1ccc(Cl)cc1,101,.,-14,48*,105,.
O=C(CCCC(=O)N(CC(=O)NC1CCCC1)Cc1ccc2c(c1)OCO2)Nc1ccccn1,100,9,0,98,107,2
COc1cccc(-c2ccc(C#N)c(OC(=O)c3c(Cl)cccc3Cl)n2)c1,44,.,-15,85,61,.
CCOC(=O)c1[nH]c2ccccc2c1NC(=O)c1ccc2c(c1)OCO2,22*,-15,-15,78,81,2
CCOc1nnnc2c1sc1nc(N3CCOCC3)c3c(c12)CCCC3,96,.,0,103,107,.
C=CCn1c(Cc2ccc(OC)cc2)nnc1SCC(=O)NCCc1ccccc1,99,.,6,106,102,.
COc1ccc(OC(=O)c2cccc([N+](=O)[O-])c2)c(C(=O)/C=C/c2cccs2)c1,3.4*,.,-23,93,53,.
C=COCCNC(=O)C1CC(=O)N(c2ccc(C)cc2)C1 (configuration not stated),95,-15,5,105,101,4
CNc1ccc(C(O)(C(F)(F)F)C(F)(F)F)cc1C(O)(C(F)(F)F)C(F)(F)F,56,62*,1,97,90,6
Cc1cc(Cl)cc(C)c1OCCCCn1ccnc1,75,92*,24,96,100,1
Cc1cc(NC(=O)c2noc3c2CCCC3)nn1Cc1ccc(Cl)cc1,101,81*,6,112,99,1
Cc1cc(NC(=O)c2ccc(S(=O)(=O)N3CCCC3)cc2)nc2c1c(=O)oc1ccccc12,18*,9,-9,72,69,.
COc1ccc(-c2oc3ncn(CCN4CCOCC4)c(=N)c3c2-c2ccc(OC)cc2)cc1,16*,41,-5,85,65,-4
COc1ccc(-c2cc(C(=O)Nc3c(C)nn(Cc4ccccc4Cl)c3C)no2)cc1,33*,1,-4,90,88,.
O=C(Nc1ccccc1C(F)(F)F)N1CCN(C(c2ccccc2)c2ccccc2)CC1,31*,.,-18,86,69,.
COc1cccc(C(=O)Nc2ccccc2N2CCCC2)c1,103,7,-4,103,102,-1
CN1CCN(/C=N/c2c(C#N)cnn2C)CC1,85,-14,3,91,81,-3
CN1CCN(Cc2nc3c(c(=O)n(C)c(=O)n3C)n2Cc2ccccc2Cl)CC1,.,-5,.,.,.,-1
O=c1ccc2cc(O)c(O)cc2o1,37*,.,.,85,70,.

# Assay outcomes from PubChem.
